Only some compounds are listed: those with a hit (about 3.1% of all), similar ones and a draw of the others.
RBBP9 inhibitor – blocks human serine hydrolase RBBP9; O75884; recombinant RBBP9, FP-Rh probe fluorescence polarization; inhibition, % at 7.94 µM; hit rate 0.2% among 220,000; AID 1515;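 active = inhibition above the campaign mean of all tested compounds plus 3 SD, cut at about 14% in these data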;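 also: plate controls were DMSO wells with RBBP9 for no effect and wells lacking RBBP9 protein for full effect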
Target sequence (O75884 whole entry, looked up): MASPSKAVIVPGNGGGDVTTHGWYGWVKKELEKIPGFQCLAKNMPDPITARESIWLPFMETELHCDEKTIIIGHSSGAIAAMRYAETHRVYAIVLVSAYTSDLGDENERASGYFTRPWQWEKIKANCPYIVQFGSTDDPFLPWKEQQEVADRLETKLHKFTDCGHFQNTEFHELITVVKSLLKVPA
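System: RBBP9 protein | Quantity: 2.5 µM RBBP9 dispensing solution, before mixing | Reagent: FP-Rh probe, 375 nM dispensing solution | Timing: Enzyme-compound preincubation 30 min, then probe labeling 45 min, 25 °C | Measured by: Fluorescence polarization | Read-out: % inhibition | Replication: One well per compound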
MBD2 inh – blocks human MBD2 binding to methylated DNA; TR-FRET, MBD2 binding to methylated oligonucleotide; inhibition, % at 4.4 µM; hit rate 0.31% among 370,000; in the data active = inhibition above about 13%
Target sequence (Q9UBB5 whole entry, looked up): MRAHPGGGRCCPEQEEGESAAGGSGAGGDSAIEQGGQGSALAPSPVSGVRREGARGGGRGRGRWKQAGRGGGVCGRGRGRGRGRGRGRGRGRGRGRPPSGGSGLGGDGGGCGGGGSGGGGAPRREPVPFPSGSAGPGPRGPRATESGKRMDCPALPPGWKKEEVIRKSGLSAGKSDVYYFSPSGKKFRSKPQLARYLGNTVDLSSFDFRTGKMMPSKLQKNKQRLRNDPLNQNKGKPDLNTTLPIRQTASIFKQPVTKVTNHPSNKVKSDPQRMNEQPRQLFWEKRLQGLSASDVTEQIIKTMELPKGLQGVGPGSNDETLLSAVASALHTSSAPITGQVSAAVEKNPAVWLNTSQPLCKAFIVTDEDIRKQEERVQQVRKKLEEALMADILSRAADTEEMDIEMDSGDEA
ABHD5 PLIN5 PPI – inhibitors of human ABHD5-perilipin-5 interaction. Split G. princeps luciferase complementation, luminescence, 4 h. inhibition, % at 4 µM. hit rate 0.78% among 360,000;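 active = inhibition above the mean inhibition across every tested compound plus 3 SD, cut at about 22% in these data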;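 also: 0% = DMSO only wells and the 100% control is not disclosed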
LEDGF integ inh – blocks HIV-1 LEDGF/p75-dependent DNA integration | inhibition, % at 3.7 µM | hit rate 0.64% among 370,000 | TR-FRET IN-LEDGF/p75 DNA integration, Eu/Cy5;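 active = inhibition above the screen-wide mean plus 3 SD, cut at about 13% in these data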;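 also: signal is the Cy5 over europium emission ratio at 671 and 618 nm; 0% = plate median of compound wells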
UHRF1 binding – human UHRF1 methylated DNA binding inhibitors | UHRF1 binding to methylated oligo, TR-FRET | inhibition, % at 4.4 µM | hit rate 0.75% among 370,000; in the data active = inhibition above about 21%;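 also: UHRF1 SRA domain binding a hemimethylated CpG hairpin DNA probe; 0% = median of test compound wells and 100% = reference inhibitor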
PRMT1 FP inh – blocks human protein arginine methyltransferase 1 | recombinant PRMT1, activity-based probe fluorescence polarization | inhibition, % at 2.79 µM | hit rate 1.3% among 370,000 | AID 652257;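 active = inhibition above about 21% made by adding two undisclosed values, limit read from the data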
ABHD5 PLIN5 conf – ABHD5-PLIN5 interaction inhibition, confirmed | shares compounds with ABHD5 PLIN5 PPI | biochemical ABHD5-PLIN5 interaction, luminescence | inhibition, % at 4 µM | hit rate 67% among 2,200; in the data active = inhibition above about 23%;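 also: 0% = DMSO vehicle wells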
HNF4 split-luc – counter-screen for ABHD5-PLIN5 inhibitors: HNF4 split-luciferase | HNF4 dimerization, luminescence, biochemical | inhibition, % at 4 µM | shares compounds with ABHD5 PLIN5 PPI | hit rate 77% among 2,200;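 active = mean inhibition across replicate wells exceeding the computed hit threshold, cut at about 13% in these data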;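 also: light from luciferase halves that rejoin when HNF4 fusion proteins dimerize; 0% = DMSO only wells and the 100% control is not given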
PRMT1 confirm – confirmation of human PRMT1 inhibitors | shares compounds with PRMT1 FP inh | recombinant His-PRMT1, activity-based probe fluorescence polarization | inhibition, % at 2.79 µM | hit rate 42% among 3,300 | AID 687036;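 active = mean inhibition across replicates above the hit cutoff derived for the earlier primary screen, cut at about 22% in these data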
Starred values were filed as active, the others as inactive; . = no result shown.

SMILES | RBBP9 inhibitor | MBD2 inh | ABHD5 PLIN5 PPI | LEDGF integ inh | UHRF1 binding | PRMT1 FP inh | ABHD5 PLIN5 conf | HNF4 split-luc | PRMT1 confirm
CCOC(=O)c1c(-c2ccccc2)csc1NC(=O)CSc1nnc(C)s1 | 2.6 | -3.9 | -2.5 | 0.3 | 0.8 | -1.8 | . | . | .
COc1cccc(CNC(=O)CCC2CCCN(C(=O)c3ccc(OC)c(F)c3)C2)c1 (stereo not drawn) | 1.7 | -5.4 | -2.7 | -1.4 | 1.5 | 2.8 | . | . | .
C=CCn1c(SCC(=O)NCC2CCCO2)nc2scc(-c3ccco3)c2c1=O (stereo not drawn) | -4.4 | 3.9 | 34.1* | 3.4 | -3.0 | 25.8* | 33.9* | 82.1* | 5.3
CCOc1cc(/C=C2\C(=O)N(Cc3ccc(C)cc3)C(C)=C2C(=O)OC)ccc1O | -1.7 | -4.8 | 23.1* | -0.3 | -6.9 | 41.1* | 50.1* | 39.5* | 6.5
C[C@@H]1ON(C)[C@H]2C[C@H]3c4[nH]c5cccc(-c6ccc7c(c6)OCO7)c5c4CCN3C(=O)[C@@H]12 | . | -2.5 | . | 2.1 | 0.3 | -2.3 | . | . | .
CN(C)CCC(=O)C(Cc1ccccc1)c1ccccc1 (stereo not drawn) | . | -1.6 | 29.0* | 7.3 | 2.7 | 42.1* | 59.8* | 92.8* | 31.7*
CCOc1cc(C(c2c(O)nc(SC)[nH]c2=O)c2c(O)nc(SC)[nH]c2=O)ccc1O | . | 0.5 | 32.1* | -2.1 | -1.7 | 49.3* | 89.3* | 76.8* | 41.2*
O=S(=O)(NC1=NCCCCC1)c1ccc2sc(NS(=O)(=O)c3ccc4ccccc4c3)nc2c1 | -16.2 | 4.8 | 47.5* | -7.4 | -5.9 | 44.3* | 9.2 | -35.0 | 26.8*
N#Cc1c(Nc2ccccc2C(F)(F)F)s[nH]c1=O | -6.0 | -0.3 | 16.0 | -1.6 | 1.1 | 20.3 | . | . | .
CCOC(=O)c1c(-c2ccc(C)o2)csc1NC(=O)CSc1nnc(C)s1 | -16.8 | -1.6 | 33.3* | -3.4 | -4.4 | 63.1* | 7.5 | 36.9* | 15.2
O=C(c1ccccc1)N1CCC(Oc2cccnc2)CC1 | . | 1.4 | . | -2.0 | -0.5 | 3.6 | . | . | .
O=C(O)/C=C/C(=O)c1ccc2c(c1)NC(=O)CO2 | 5.8 | 2.3 | 90.1* | 1.3 | 0.7 | 34.8* | 90.9* | 104.8* | 46.9*
CCOC(=O)c1c(-c2ccc(C)o2)csc1NC(=O)CSc1nnnn1-c1ccccc1 | -61.6 | 4.2 | 40.3* | -3.1 | 1.2 | 72.6* | 23.3* | 62.5* | 3.9
Cc1csc(NC(=O)c2cc(C)nc3ccccc23)n1 | -11.7 | -1.4 | 0.0 | -3.6 | -1.7 | 1.7 | . | . | .
Cc1ccc(/C=C/C(=O)Nc2ccc(S(N)(=O)=O)cc2)o1 | 6.6 | 9.1 | 35.7* | -0.3 | 2.1 | 76.3* | 63.7* | 80.6* | 81.0*
Cc1cc(S(=O)(=O)c2ccc(Cl)cc2)nc(S(=O)(=O)c2ccc(Cl)cc2)c1C#N | . | 7.7 | 79.2* | 0.9 | -1.1 | 60.5* | 95.1* | 105.0* | 47.6*
Cc1nc([N+](=O)[O-])c(Br)n1Cc1ccc(Cl)c(Cl)c1 | 1.6 | -4.8 | 23.5* | -1.8 | -2.0 | -1.5 | 35.4* | 38.4* | .
O=C(CSc1ncn[nH]1)c1cccc([N+](=O)[O-])c1 | -9.2 | 1.3 | 34.5* | 0.1 | -2.2 | 31.6* | -3.9 | 26.2* | 25.0*
Cc1ccc(Cn2cc(COC(=O)Nc3ccc(F)cc3)nn2)cc1 | . | -0.9 | . | 2.7 | 3.2 | -2.3 | . | . | .
O=C1CCCC(=O)C1CS(=O)(=O)c1ccccc1 | -6.1 | 5.2 | 40.7* | -4.2 | 4.5 | 44.3* | 46.0* | 97.8* | 27.4*
CCOC(=O)C1=C(C)N(c2ccc(C)c(C)c2)C(=O)/C1=C\c1ccco1 | -7.1 | 5.5 | 0.3 | -1.3 | 1.7 | 1.8 | . | . | .
O=C1N2CCCc3cccc(c32)C12Nc1ccccc1S2 (stereo not drawn) | 2.0 | -1.8 | 61.1* | -2.3 | 0.1 | 39.7* | -4.0 | -4.3 | 22.9*
Cc1ccc(-c2nc3cnccn3c2Nc2c(C)cccc2C)o1 | -6.9 | -0.1 | 37.7* | 3.1 | -3.4 | 78.7* | 29.8* | 94.5* | 11.3
O=c1c2cc(N3CCOCC3)ccc2[nH]c(=S)n1Cc1ccco1 | . | -0.9 | 25.3* | 11.4 | 3.0 | 32.2* | 43.3* | 77.3* | 65.3*
OC(c1ccccc1)(c1ccccc1)C1CCN(CCCOc2cccc(C(F)(F)F)c2)CC1 | . | 3.9 | . | 0.6 | 6.7 | -2.5 | . | . | .
SMILES | RBBP9 inhibitor | MBD2 inh | ABHD5 PLIN5 PPI | LEDGF integ inh | UHRF1 binding | PRMT1 FP inh | ABHD5 PLIN5 conf | HNF4 split-luc | PRMT1 confirm
O=C(/C=C/c1ccc2c(c1)OCCCO2)c1ccccc1O | -6.5 | -0.4 | 26.8* | -0.8 | -0.7 | 1.5 | 77.5* | 52.8* | .
N#C/C(=C\c1ccc(N2CCOCC2)o1)c1nc2ccccc2[nH]1 | -3.8 | -5.3 | 23.9* | 1.5 | -1.8 | 57.9* | 29.1* | 50.6* | -57.2
Cn1cccc1/C=C1\SC(=S)N(NC(=O)c2ccccc2O)C1=O | 1.1 | -0.3 | 14.9 | -1.6 | -7.3 | -6.6 | . | . | .
CCn1c(C)c(CS(=O)(=O)c2ccccc2)[nH]c1=O | -0.5 | 0.8 | 33.8* | 3.3 | 2.9 | 69.3* | 57.4* | 76.8* | 72.6*
CCC(C#Cc1ccccc1)NCc1ccc(OC)cc1OC (stereo not drawn) | . | -0.4 | . | 7.2 | 1.4 | -7.4 | . | . | .
CCOC(=O)CC(S(=O)(=O)c1ccccc1)S(=O)(=O)c1ccccc1 | . | 0.4 | 51.8* | -4.7 | -0.3 | 78.9* | 38.3* | 88.5* | 58.0*
C=C1C(=O)[C@]23C[C@H]1CCC2[C@@]1(C)C(C[C@@H]3O)[C@](C)(C(=O)O)C[C@H](O)[C@@H]1O (stereo partly drawn) | . | -0.6 | 38.1* | -4.2 | 3.6 | 13.8 | 37.6* | 82.6* | .
Cc1[nH]c2ccccc2c1CC(=O)Nc1ccc(Oc2cccnc2)cc1 | . | 0.0 | . | -1.8 | -1.9 | 2.0 | . | . | .
COc1ccccc1-c1cc(C(F)(F)F)nc(S(=O)(=O)CCCC(=O)Nc2cccnc2Cl)n1 | 0.4 | -4.7 | 31.6* | 0.7 | 2.4 | 2.9 | 51.0* | 68.7* | .
CC1(C(=O)Nc2cccc3cccnc23)CCN1Cc1ccc(-c2ccccc2)o1 (stereo not drawn) | . | -0.5 | 61.0* | 0.1 | -1.5 | 18.6 | 47.0* | 72.8* | .
O=C(NNC(=O)C1CC1)c1ccccc1[N+](=O)[O-] | . | -0.8 | 31.5* | -1.6 | 6.0 | 2.1 | 8.4 | 7.0 | .
Cc1cc(C)nc(N2CCN(C(=O)CSc3nc4ccccc4nc3N3CC(C)OC(C)C3)CC2)n1 (stereo not drawn) | . | -4.0 | . | 1.2 | 0.1 | 0.0 | . | . | .
COC(=O)CN1C(=O)N/C(=C/c2ccc(C)o2)C1=O | -2.6 | -2.3 | 25.2* | -0.9 | -1.6 | 55.8* | 13.6 | 49.3* | .
Nc1[nH]c(C(=O)c2ccccc2)c(-c2ccc(Cl)cc2Cl)c1C(=O)NCCC1=CCCCC1 | . | 9.4 | . | -3.0 | 0.7 | 6.3 | . | . | .

Compound activity: PubChem BioAssay, The Scripps Research Institute Molecular Screening Center
